The values that follow come from article PMC7611836 (Journal of natural products, 2020).

Like-named read-outs stand apart in the source and are kept apart here.

For data set [1], the system named is C4-2B cells. Description: Cell viability and cell count. It is filed as cell-based, Human. To be noted: 1 μM, 48 hours. The method in brief: (§1)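 150,000 cells per well were grown overnight, then given 1 μM test compound (ethanolic stock diluted in medium) or ethanol control for 48 h. Cells were trypsinized, pelleted (400 x g, 5 min), resuspended in PBS, stained with acridine orange/DAPI, and read for viability and count. n = 4 treated, 10 control; mean ± S.E.M.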

In data set [2] the test system is C4-2 cells. Put plainly: Cell growth curves. It is filed as cell-based, Human. To be noted: 1 μM. The method in brief:
(§2)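 Cells were seeded at 1,000 per well in RPMI 1640 with 10% FBS, 25 mM HEPES and 1 mM pyruvate, then grown with 1 μM test compound. Read-out was confluence (% of well surface covered by adherent cells) over time, also taken after 150 h. Eight replicates per condition; mean ± S.E.M.; unpaired two-tailed t-test.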

Data set [3] relates to C4-2B cells. Put plainly: Cell growth curves. It is filed as cell-based, Human. To be noted: 1 μM. A digest of the protocol:
as §2

Data set [4] deals with C4-2B cells. Description: Oxygen consumption rate. To be noted: 1 μM. It is filed as cell-based, Human. A digest of the protocol:
(§3)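 Mycoplasma-tested cells, 20,000 per poly-L-lysine-coated well, 16 h at 37 °C, 5% CO2. Moved to carbonate-free RPMI assay buffer (4.5 g L-1 glucose, pyruvate, pH 7.4) for 60 min CO2-free. […] Rotenone-insensitive rate subtracted; traces set to 100% pre-addition. n = 6 treated, 16 control; mean ± S.E.M.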

Data set [5] has as its system C4-2 cells. Put plainly: Oxygen consumption rate. In kind it is cell-based, Human. As to conditions: 1 μM. The method in brief:
as §3

Data set [6] relates to PNT2 cells. Description: Oxygen consumption rate. It is filed as cell-based, Human. To be noted: 1 μM. The method in brief: as §3
In data set [7] the test system is cancer cell. To be noted: Annexin V flow cytometry; cited from earlier work.
The test system of data set [8] is C4-2 cells. Put plainly: Cell viability and cell count. It is filed as cell-based, Human. To be noted: 1 μM, 48 hours. The method in brief: as §1
Data set [9] has as its system PNT2 cells. Description: Cell growth curves. It is filed as cell-based, Human. To be noted: 1 μM.
For data set [10] the following is noted: cited from earlier work; for neurotoxicity / crossing of the blood-brain barrier: rats and mice; for detection in brain as metabolite of 1 and 2: rat model of Parkinson's disease.
Data set [11] concerns PNT2 cells. Put plainly: Cell viability and cell count. In kind it is cell-based, Human. To be noted: 1 μM, 48 hours. A digest of the protocol: as §1
Data set [12] concerns A-549 lung, HCT-8 intestinal, RPMI-7951 skin, TE671 brain, and KB cervical cancer cells. As to conditions: range over all cell types; cited from earlier work.

Take `COc1cc2c(cc1OC)[C@@H]1C(=O)c3ccc4c(c3O[C@@H]1CO2)C[C@H](C(C)CO)O4` (mixture of isomers) [compound 5, (6aS,12aS,5′R,6′R)- and (6aS,12aS,5′R,6′S)-6′,7′-Dihydroamorphigenin]: the cell count entry in data set [1] is “marginal effects”. In addition, the “proliferation (cell growth)” value was “particularly affected” in data set [2] and “responded” in data set [3]. For the same molecule, the oxygen consumption rate result in [4], in [5] and in data set [6] was “powerful effect” in each case.

For the molecule `Cc1nc(-c2nc(-c3ccc(OC(F)(F)F)cc3)no2)nn1Cc1cccc(N2CCC(S(C)(=O)=O)CC2)c1` [IACS-01079], in data set [7], the “effect on cancer cell proliferation and viability” value is “inhibit both cancer cell proliferation and viability”.

`C=C(C)[C@H]1Cc2c(ccc3c2O[C@@H]2COc4cc(OC)c(OC)cc4[C@@H]2C3=O)O1` [compound 1, rotenone]: the cell count entry in data set [1], in data set [8] and in data set [11] was “affected cell counts” each time. Further, the “proliferation (cell growth)” value was “did not proliferate” in [2]; “did not proliferate” in data set [3]; “retained their ability to proliferate, albeit at a substantially reduced rate” in [9]. For the same molecule, the neurotoxicity result in [10] (3 mg kg^-1 day^-1) is reported as “cause neuronal damage”. For the same molecule, in data set [10], the “crossing of the blood-brain barrier” value is reported as “cross the blood-brain barrier”.

With `COc1cc2c(cc1OC)[C@@H]1C(=O)c3ccc4c(c3O[C@@H]1CO2)C=CC(C)(C)O4` [compound 2, deguelin], in [10] (6 mg kg^-1 day^-1), the neurotoxicity result is listed as “cause neuronal damage”. The “crossing of the blood-brain barrier” value in [10] was “cross the blood-brain barrier”.

For `COc1cc2c(cc1OC)[C@@H]1C(=O)c3ccc4c(c3O[C@@H]1CO2)C[C@H](C(C)(C)O)O4` [compound 4, (6aS,12aS,5′R)-Dalpanol], in [12], the “ED50 (half-maximal effective concentration), cytotoxicity” value was 0.48 to 4.83 µg/mL.

On to `C=C(C)[C@H]1Cc2c(ccc3c2O[C@@H]2COc4cc(OC)c(OC)cc4[C@]2(O)C3=O)O1` [compound 7, (6aR,12aR,5′R)-Rotenolone], for which, in [10], the “detection in brain as metabolite of 1 and 2” value is “detected in the brains of treated animals”; the “crossing of the blood-brain barrier” value was “cross the BBB”.

Take `COc1cc2c(cc1OC)[C@]1(O)C(=O)c3ccc4c(c3O[C@@H]1CO2)C=CC(C)(C)O4` [compound 8, tephrosin]: in data set [10], the “detection in brain as metabolite of 1 and 2” value is listed as “detected in the brains of treated animals”; the “crossing of the blood-brain barrier” value is given as “cross the BBB”.
